ChEMBL document CHEMBL1134685, “Antitumor Agents. 211. Fluorinated 2-phenyl-4-quinolone derivatives as antimitotic antitumor agents” (J Med Chem, 2001)

How the values were obtained:
Tubulin alpha chain [1] = target: T1, Tubulin alpha chain (Sus scrofa, UniProt P02550); test: (§1) Inhibition of tubulin polymerization. (ITP)
Outline: (§2)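 Tubulin polymerization inhibition, with reaction mixtures containing 10 μM tubulin. Result given as IC50.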

HCT-116 = test: Inhibition of in vitro tumor cell growth of HCT116, colon cancer cell line; assay type: functional; conditions: Homo sapiens
K562 = test: Inhibition of in vitro tumor cell growth of K-562, leukemia cell line; assay type: functional; conditions: Homo sapiens
NCI-H226 = test: Inhibition of tumor cell growth of NCI-H226, non-small-cell lung cell line; assay type: functional; conditions: Homo sapiens
RXF 393 = test: Inhibition of in vitro tumor cell growth of RXF-393, renal cancer cell line; assay type: functional; conditions: Homo sapiens
SF-295 = test: Inhibition of in vitro tumor cell growth of SF-295, CNS tumor cell line; assay type: functional; conditions: Homo sapiens
SF-268 = test: Inhibition of in vitro tumor cell growth of SF-268, CNS tumor cell line; assay type: functional; conditions: Homo sapiens
[2] = Inhibition of in vitro tumor cell growth of […], melanoma; assay type: functional; conditions: Homo sapiens
OVCAR-3 = test: Inhibition of in vitro tumor cell growth of OVCAR-3,ovarian cancer cell line; assay type: functional; conditions: Homo sapiens
Tubulin alpha chain [3] = target: T1, Tubulin alpha chain; test: Inhibition of tubulin polymerization (ITP); outline: as §2
[4] = target: Tubulin alpha chain (Sus scrofa) (UniProt P02550); test: as §1; outline: as §2
Sequence of Tubulin alpha chain (Sus scrofa) (P02550 whole entry, looked up): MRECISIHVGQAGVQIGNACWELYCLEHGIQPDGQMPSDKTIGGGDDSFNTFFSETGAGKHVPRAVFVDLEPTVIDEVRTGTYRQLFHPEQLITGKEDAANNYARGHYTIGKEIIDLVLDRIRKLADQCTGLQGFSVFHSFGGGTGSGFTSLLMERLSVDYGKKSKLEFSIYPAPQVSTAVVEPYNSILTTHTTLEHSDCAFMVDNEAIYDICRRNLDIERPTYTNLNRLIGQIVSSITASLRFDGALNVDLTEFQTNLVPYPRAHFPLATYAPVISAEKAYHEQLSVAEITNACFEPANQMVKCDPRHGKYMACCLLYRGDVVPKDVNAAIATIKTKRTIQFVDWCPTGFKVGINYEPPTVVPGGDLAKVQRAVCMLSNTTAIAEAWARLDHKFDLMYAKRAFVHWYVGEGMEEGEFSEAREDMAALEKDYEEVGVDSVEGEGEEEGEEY

T1 sequence (P02550 whole entry, looked up): as above

## O=c1[nH]c(/C=C/c2ccccc2)nc2ccccc12
Tubulin alpha chain [1]
  IC50: 5 µM

## CCOC(=O)COc1cc(-c2ccccc2F)nc2cc3c(cc12)OCO3
HCT-116
  GI50: 72.4 µM
K562
  GI50: 38 µM
NCI-H226
  GI50: > 100 µM
RXF 393
  GI50: > 100 µM
SF-295
  GI50: > 100 µM
SF-268
  GI50: > 100 µM
Tubulin alpha chain [1]
  IC50: > 40 µM
[2]
  GI50: 72.4 µM

## O=C(O)COc1cc(-c2ccccc2F)nc2cc3c(cc12)OCO3
HCT-116
  GI50: > 100 µM
K562
  GI50: > 100 µM
OVCAR-3
  GI50: > 100 µM
NCI-H226
  GI50: > 100 µM
RXF 393
  GI50: > 100 µM
SF-295
  GI50: > 100 µM
SF-268
  GI50: > 100 µM
Tubulin alpha chain [1]
  IC50: > 20 µM
[2]
  GI50: > 100 µM

## O=c1cc(-c2ccccc2F)[nH]c2cc3c(cc12)OCO3
Tubulin alpha chain [3]
  IC50: 0.68 µM
[2]
  GI50: 0.0209 µM

## Oc1cc(-c2ccccc2)nc2ccccc12
Tubulin alpha chain [3]
  IC50: 7.3 µM

## CCOC(=O)CCCOc1cc(-c2ccccc2F)nc2cc3c(cc12)OCO3
HCT-116
  GI50: > 100 µM
SF-268
  GI50: > 100 µM
Tubulin alpha chain [1]
  IC50: > 40 µM
[2]
  GI50: 57.5 µM

## O=c1cc(-c2ccccc2F)[nH]c2ccc(N3CCCC3)cc12
K562
  GI50: 0.0324 µM
RXF 393
  GI50: < 0.01 µM
SF-268
  GI50: 0.0389 µM
[4]
  IC50: 0.46 µM
[2]
  GI50: < 0.01 µM

## Cn1c(-c2ccccc2)cc(=O)c2ccccc21
Tubulin alpha chain [1]
  IC50: > 40 µM

## O=C(O)CCCOc1cc(-c2ccccc2F)nc2cc3c(cc12)OCO3
Tubulin alpha chain [1]
  IC50: 12 µM

## Fc1ccccc1-c1cc(S)c2cc3c(cc2n1)OCO3
HCT-116
  GI50: 5.5 µM
K562
  GI50: 56.2 µM
OVCAR-3
  GI50: 21.4 µM
NCI-H226
  GI50: 16.6 µM
RXF 393
  GI50: 29.5 µM
SF-295
  GI50: 11.7 µM
SF-268
  GI50: 20 µM
[2]
  GI50: 4.07 µM
